# Experimental data published in ChEMBL document CHEMBL3994580, “A novel class of α-glucosidase and HMG-CoA reductase inhibitors from Ganoderma leucocontextum and the anti-diabetic properties of ganomycin I in KK-Ay mice” (Eur J Med Chem, 2017).
# The source made the active and inactive calls. No cut-off for these calls is given here.
# Columns and labels:
# [1] = Inhibition of alpha-glucosidase in rat small intestinal mucosa assessed as reduction in glucose production using p-nitrophenyl alpha-D-glucopyranoside as substrate measured after 40 mins by glucose oxidase assay
# How it was run: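 Rat small intestinal mucosa enzyme. Compound in DMSO mixed with substrate (maltose, sucrose or pNPG) and enzyme in 0.1 M phosphate buffer pH 6.9, incubated 40 min. Glucose released measured by glucose oxidase kit at 550 nm. Blank lacked enzyme, control lacked compound. Percent inhibition calculated from blank-corrected OD.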
# Saccharomyces cerevisiae = assay: Non-competitive inhibition of baker's yeast alpha-glucosidase using varying levels of p-nitrophenyl alpha-D-glucopyranoside as substrate preincubated for 10 mins followed by substrate addition measured for 15 mins by Lineweaver-Burk plot analysis
# How it was run: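 Kinetics with inhibitor at 0.3 to 1 μM against α-glucosidase. pNPG at 2, 4, 6 and 8 μM. Initial velocities measured with and without inhibitor, and inhibition type assigned from Michaelis-Menten and Lineweaver-Burk plots.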
# Mus musculus [2] = assay: Acute toxicity in mouse assessed as convulsion up to […], po up to 14 days; assay type: organism-based; details: in vivo, 336 h
# Mus musculus [3] = assay: Antidiabetic activity in KK-Ay diabetic mouse model assessed as reduction in blood glucose level after 4 hrs fasting at 1 to 5 mg/kg/day administered via oral gavage once daily measured on day 3 post dose; assay type: functional, organism-based
# How it was run: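 KK-Ay mice on high-fat diet, gavaged once daily (1 or 5 mg/kg; rosiglitazone 10 mg/kg). Blood glucose monitored sequentially after 4 h fasting. Mean ± SEM, n = 8, compared with the KK-Ay model group.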
# Mus musculus [4] = assay: Antidiabetic activity in KK-Ay diabetic mouse model assessed as reduction in free diet blood glucose level at 1 to 5 mg/kg/day administered via oral gavage once daily measured on day 3 post dose; assay type: functional, organism-based
# How it was run: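 Non-fasted (free diet) blood glucose was tracked serially in high-fat-fed KK-Ay mice given daily gavage doses (1 or 5 mg/kg; rosiglitazone 10 mg/kg). Mean ± SEM, n = 8.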
# Mus musculus [5] = assay: Toxicity in KK-Ay diabetic mouse model assessed as changes in body weight at 1 to 5 mg/kg/day administered via oral gavage once daily measured every 3 days during first two weeks of compound dosing; assay type: organism-based; details: in vivo, 72 h
# How it was run: (§1)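 In high-fat-fed KK-Ay mice gavaged once daily for 21 days, individual body weight and cage food consumption were recorded every 3 days. Mean ± SEM, n = 8.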
# Mus musculus [6] = assay: Toxicity in KK-Ay diabetic mouse model assessed as decrease in body weight at 1 to 5 mg/kg/day administered via oral gavage once daily measured every 3 days post two weeks of compound treatment; assay type: organism-based; details: in vivo, 72 h; how it was run: as §1
# Mus musculus [7] = assay: Antidiabetic activity in KK-Ay diabetic mouse model assessed as reduction in serum insulin level at 1 to 5 mg/kg/day administered via oral gavage once daily for 21 days; assay type: functional, organism-based
# How it was run: (§2)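 Male KK-Ay mice (8 weeks old) on high-fat diet with water ad libitum, dosed by gavage once daily for 21 days (1 or 5 mg/kg test; rosiglitazone 10 mg/kg); female C57BL/6J mice as normal controls. Blood collected at study end. Serum lipids, insulin and glucose measured per cited method. ISI calculated from fasting blood glucose and fasting insulin. Mean ± SEM, n = 7-8.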
# Mus musculus [8] = assay: Antidiabetic activity in KK-Ay diabetic mouse model assessed as increase in insulin sensitivity index at 1 to 5 mg/kg/day administered via oral gavage once daily for 21 days; assay type: functional, organism-based; how it was run: as §2
# Mus musculus [9] = assay: Hypolipidemic activity in KK-Ay diabetic mouse model assessed as reduction in serum total cholesterol level at 1 to 5 mg/kg/day administered via oral gavage once daily for 21 days; assay type: functional, organism-based; how it was run: as §2
# Mus musculus [10] = assay: Hypolipidemic activity in KK-Ay diabetic mouse model assessed as reduction in serum LDL-C level at 1 to 5 mg/kg/day administered via oral gavage once daily for 21 days; assay type: functional, organism-based; how it was run: as §2
# Mus musculus [11] = assay: Decrease in hepatocyte hypertrophy in KK-Ay diabetic mouse model at 5 mg/kg/day administered via oral gavage once daily for 21 days by haematoxylin and eosin staining based microscopic or morphometric method; assay type: functional, organism-based
# How it was run: (§3)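 At study end, liver and abdominal white adipose tissue were fixed in 10% formaldehyde PBS (pH 7.4), paraffin-embedded, sectioned and stained with haematoxylin/eosin. Sections were assessed by microscopy or morphometry at 20×.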
# Mus musculus [12] = assay: Decrease in size of adipocytes in abdominal white adipose tissue in KK-Ay diabetic mouse model at 5 mg/kg/day administered via oral gavage once daily for 21 days by haematoxylin and eosin staining based microscopic or morphometric method; assay type: functional, organism-based; how it was run: as §3
# Mus musculus [13] = assay: Acute toxicity in mouse assessed as coma up to 3 g/kg, po up to 14 days; details: in vivo, 336 h
# Mus musculus [14] = assay: Acute toxicity in mouse assessed as effect on sleep up to 3 g/kg, po up to 14 days; details: in vivo, 336 h
# Mus musculus [15] = assay: Acute toxicity in mouse assessed as effect on behavior up to 3 g/kg, po up to 14 days; details: in vivo, 336 h
# Mus musculus [16] = assay: Acute toxicity in mouse assessed as changes in nature of stool up to 3 g/kg, po up to 14 days; details: in vivo, 336 h
smiles,measurement,setting,value
CC(C)=CCC/C(C)=C/CCC1=C[C@H](c2cc(O)ccc2O)OC1=O,IC50,[1],400 nM
same,inhibition,Saccharomyces cerevisiae,Active
same,Activity,Mus musculus [2],Non-Toxic
same,Activity,Mus musculus [3],Active
same,Activity,Mus musculus [4],Active
same,Activity,Mus musculus [5],Non-Toxic
same,Activity,Mus musculus [6],Toxic
same,Activity,Mus musculus [7],Active
same,Activity,Mus musculus [8],Active
same,Activity,Mus musculus [9],Active
same,Activity,Mus musculus [10],Active
same,Activity,Mus musculus [11],Active
same,Activity,Mus musculus [12],Active
same,Activity,Mus musculus [13],Non-Toxic
same,Activity,Mus musculus [14],Non-Toxic
same,Activity,Mus musculus [15],Non-Toxic
same,Activity,Mus musculus [16],Non-Toxic
